Reference: ChEMBL document CHEMBL3616436, “Synthesis, cytotoxicity and antimicrobial activity of thiourea derivatives incorporating 3-(trifluoromethyl)phenyl moiety” (Eur J Med Chem, 2015)
Converted amounts (≈) assume the structure as drawn.

Experiments:
[1] = Cytotoxicity against human MT4 cells; format: cell-based
[2] = system: Vesicular stomatitis virus; assay: Antiviral activity against Vesicular stomatitis virus ATCC VR 1540 infected in African green monkey Vero 76 cells assessed as reduction of virus-plaque formation after 2 days by crystal violet staining; format: functional, organism-based; details: ATCC VR 1540, Vero, 48 h
[3] = system: Human immunodeficiency virus 1; assay: Antiviral activity against HIV1 3B infected in human MT4 cells assessed as protection against virus-induced cytopathogenicity by MTT assay; format: functional, organism-based; details: Human immunodeficiency virus 1, 3B
Yellow fever virus = assay: Antiviral activity against Yellow fever virus 17D infected in BHK cells assessed as protection against virus-induced cytopathogenicity after 3 to 4 days by MTT assay; format: functional, cell-based
[4] = system: Mammalian orthoreovirus 1; assay: Antiviral activity against Reovirus type-1 ATCC VR-214 infected in BHK cells assessed as protection against virus-induced cytopathogenicity after 3 to 4 days by MTT assay; format: functional, cell-based; details: Mammalian orthoreovirus 1, ATCC VR-214, BHK
Procedure, shortened: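 Cells seeded in 96-well plates (BHK 5x10^4, MDBK 3x10^4 cells/well), grown overnight to confluence, infected at m.o.i. 0.01 (BHK for Reo-1, MDBK for BVDV); serial compound dilutions in maintenance medium with 0.5% inactivated FBS added after 1 h; viability by MTT after 3–4 days at 37°C; EC50 for 50% protection by linear regression.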

Vaccinia virus = assay: Antiviral activity against Human Vaccinia virus ATCC VR-1549 infected in African green monkey Vero 76 cells assessed as reduction of virus-plaque formation after 3 days by crystal violet staining; format: functional, organism-based; details: Orthopoxvirus vaccinia, ATCC VR-1549, Vero, 72 h
Staphylococcus aureus [5] = assay: Antimicrobial activity against Staphylococcus aureus ATCC 6538 at 400 ug after 18 hrs by disc-diffusion method; format: functional; details: ATCC 6538, 18 h, read-out: IZ
Procedure, shortened: (§1)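 Disc diffusion on Mueller-Hinton II agar per CLSI; 9 mm paper discs loaded with 400 µg compound from DMSO solution, dried, placed on agar; growth inhibition zone diameter read after 18 h at 35°C.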

[6] = system: Staphylococcus epidermidis; assay: Antimicrobial activity against Staphylococcus epidermidis ATCC 35984 at 400 ug after 18 hrs by disc-diffusion method; format: functional; details: ATCC 35984, 18 h, read-out: IZ; procedure, shortened: as §1
Bacillus subtilis = assay: Antimicrobial activity against Bacillus subtilis ATCC 6633 at 400 ug after 18 hrs by disc-diffusion method; format: functional; details: ATCC 6633, 18 h, read-out: IZ; procedure, shortened: as §1
Micrococcus luteus = assay: Antimicrobial activity against Micrococcus luteus ATCC 9341 at 400 ug after 18 hrs by disc-diffusion method; format: functional; details: ATCC 9341, 18 h, read-out: IZ; procedure, shortened: as §1
Staphylococcus aureus [7] = assay: Antimicrobial activity against Staphylococcus aureus NCTC 4163 after 18 hrs by twofold serial microdilution method; format: functional; details: NCTC 4163, 18 h
Staphylococcus aureus [8] = assay: Antimicrobial activity against Staphylococcus aureus ATCC 25923 after 18 hrs by twofold serial microdilution method; format: functional; details: ATCC 25923, 18 h
[9] = system: Staphylococcus epidermidis; assay: Antimicrobial activity against Staphylococcus epidermidis ATCC 12228 after 18 hrs by twofold serial microdilution method; format: functional; details: ATCC 12228, 18 h
[10] = system: Staphylococcus epidermidis; assay: Antimicrobial activity against Staphylococcus epidermidis ATCC 35984 after 18 hrs by twofold serial microdilution method; format: functional; details: ATCC 35984, 18 h
Staphylococcus aureus [11] = assay: Antimicrobial activity against hospital methicillin-resistant Staphylococcus aureus 53/05 after 18 hrs by twofold serial microdilution method; format: functional; details: 53/05, 18 h
Procedure, shortened: (§2)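 Twofold serial microdilution in Mueller-Hinton broth. Compound stock was made in DMSO and diluted in sterile water. Tested range was 0.125–512 µg/mL. Final inoculum was 10^5 CFU/mL. Plates were incubated 18 h at 35 °C. MIC is the lowest concentration preventing visible growth.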

Staphylococcus aureus [12] = assay: Antimicrobial activity against hospital methicillin-resistant Staphylococcus aureus 54/05 after 18 hrs by twofold serial microdilution method; format: functional; details: 54/05, 18 h; procedure, shortened: as §2
Staphylococcus aureus [13] = assay: Antimicrobial activity against hospital methicillin-resistant Staphylococcus aureus 57/05 after 18 hrs by twofold serial microdilution method; format: functional; details: 57/05, 18 h; procedure, shortened: as §2
Staphylococcus aureus [14] = assay: Antimicrobial activity against hospital methicillin-resistant Staphylococcus aureus 80/05 after 18 hrs by twofold serial microdilution method; format: functional; details: 80/05, 18 h; procedure, shortened: as §2
[15] = system: Staphylococcus epidermidis; assay: Antimicrobial activity against hospital methicillin-resistant Staphylococcus epidermidis 16/04 after 18 hrs by twofold serial microdilution method; format: functional; details: 16/04, 18 h; procedure, shortened: as §2
[16] = system: Staphylococcus epidermidis; assay: Antimicrobial activity against hospital methicillin-resistant Staphylococcus epidermidis 31/04 after 18 hrs by twofold serial microdilution method; format: functional; details: 31/04, 18 h; procedure, shortened: as §2
[17] = system: Staphylococcus epidermidis; assay: Antimicrobial activity against hospital methicillin-resistant Staphylococcus epidermidis 62/04 after 18 hrs by twofold serial microdilution method; format: functional; details: 62/04, 18 h; procedure, shortened: as §2
[18] = system: Staphylococcus epidermidis; assay: Antimicrobial activity against hospital methicillin-resistant Staphylococcus epidermidis 63/04 after 18 hrs by twofold serial microdilution method; format: functional; details: 63/04, 18 h; procedure, shortened: as §2
[19] = system: Staphylococcus epidermidis; assay: Antimicrobial activity against hospital methicillin-resistant Staphylococcus epidermidis 76/04 after 18 hrs by twofold serial microdilution method; format: functional; details: 76/04, 18 h; procedure, shortened: as §2
[20] = system: Staphylococcus epidermidis; assay: Antimicrobial activity against hospital methicillin-resistant Staphylococcus epidermidis 151/04 after 18 hrs by twofold serial microdilution method; format: functional; details: 151/04, 18 h; procedure, shortened: as §2
Staphylococcus aureus [21] = assay: Ratio of ciprofloxacin MIC to compound MIC for hospital methicillin-resistant Staphylococcus aureus 54/05 after 18 hrs by twofold serial microdilution method; format: functional
Procedure, shortened: (§3)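 Ratio of MICs for ciprofloxacin and test agent, each from twofold serial broth microdilution in Mueller-Hinton broth following CLSI guidelines. DMSO stock was diluted in sterile water to 0.125–512 µg/mL, with a final inoculum of 10^5 CFU/mL.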

Staphylococcus aureus [22] = assay: Ratio of ciprofloxacin MIC to compound MIC for hospital methicillin-resistant Staphylococcus aureus 57/05 after 18 hrs by twofold serial microdilution method; format: functional; procedure, shortened: as §3
Staphylococcus aureus [23] = assay: Ratio of ciprofloxacin MIC to compound MIC for hospital methicillin-resistant Staphylococcus aureus 81/05 after 18 hrs by twofold serial microdilution method; format: functional; procedure, shortened: as §3
Staphylococcus aureus [24] = assay: Ratio of ciprofloxacin MIC to compound MIC for hospital methicillin-resistant Staphylococcus aureus 522/11 after 18 hrs by twofold serial microdilution method; format: functional; procedure, shortened: as §3
[25] = system: Staphylococcus epidermidis; assay: Ratio of ciprofloxacin MIC to compound MIC for hospital methicillin-resistant Staphylococcus epidermidis […]/[…] after 18 hrs by twofold serial microdilution method; format: functional, 16/04
[26] = system: Staphylococcus epidermidis; assay: Ratio of ciprofloxacin MIC to compound MIC for hospital methicillin-resistant Staphylococcus epidermidis 23/04 after 18 hrs by twofold serial microdilution method; format: functional; procedure, shortened: as §3
[27] = system: Staphylococcus epidermidis; assay: Ratio of ciprofloxacin MIC to compound MIC for hospital methicillin-resistant Staphylococcus epidermidis 63/04 after 18 hrs by twofold serial microdilution method; format: functional; procedure, shortened: as §3
[28] = system: Staphylococcus epidermidis; assay: Ratio of ciprofloxacin MIC to compound MIC for hospital methicillin-resistant Staphylococcus epidermidis 151/04 after 18 hrs by twofold serial microdilution method; format: functional; procedure, shortened: as §3
[29] = system: Mycobacterium tuberculosis; assay: Antimycobacterial activity against drug-sensitive Mycobacterium tuberculosis Spec. 192; format: functional
Procedure, shortened: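 Classical test-tube successive-dilution method in Youmans' modification of Proskauer and Beck liquid medium with 10% bovine serum. Inoculum came from 14-day cultures. DMSO stock was 10 mg/mL, diluted geometrically in medium. Tubes were incubated at 37 °C. Concentrations tested were 3.1, 6.2, 12.5, 25, 50 and 100 µg/ml. MIC is the minimum concentration inhibiting growth relative to compound-free tubes.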

Structure (SMILES) | EC50 [2] | EC50 [3] | EC50 (Yellow fever virus) | EC50 [4] | EC50 (Vaccinia virus) | zone of inhibition at 400 µg/disc (Staphylococcus aureus [5]) | zone of inhibition at 400 µg/disc [6] | zone of inhibition at 400 µg/disc (Bacillus subtilis) | zone of inhibition at 400 µg/disc (Micrococcus luteus) | MIC (Staphylococcus aureus [7]) | MIC (Staphylococcus aureus [8]) | MIC [9] | MIC [10] | MIC (Staphylococcus aureus [11]) | MIC (Staphylococcus aureus [12]) | MIC (Staphylococcus aureus [13]) | MIC (Staphylococcus aureus [14]) | MIC [15] | MIC [16] | MIC [17] | also measured
FC(F)(F)c1cccc(NC(=S)Nc2cccc(Br)c2)c1 | > 14 µM | > 9.2 µM | > 10 µM | > 10 µM | > 14 µM | 29 mm | 27 mm | 26 mm | 33 mm | 1 µg/mL (≈ 2.67 µM) | 1 µg/mL (≈ 2.67 µM) | 2 µg/mL (≈ 5.33 µM) | 2 µg/mL (≈ 5.33 µM) | 1 µg/mL (≈ 2.67 µM) | 0.5 µg/mL (≈ 1.33 µM) | 1 µg/mL (≈ 2.67 µM) | 0.5 µg/mL (≈ 1.33 µM) | 2 µg/mL (≈ 5.33 µM) | 2 µg/mL (≈ 5.33 µM) | 1 µg/mL (≈ 2.67 µM) | CC50 [1]: 9.2 µM; MIC [18]: 1 µg/mL (≈ 2.67 µM); MIC [19]: 1 µg/mL (≈ 2.67 µM); MIC [20]: 2 µg/mL (≈ 5.33 µM); Ratio (Staphylococcus aureus [21]): 128; Ratio (Staphylococcus aureus [22]): 128; Ratio (Staphylococcus aureus [23]): 128; Ratio (Staphylococcus aureus [24]): 128; Ratio [25]: 128; Ratio [26]: 128; Ratio [27]: 128; Ratio [28]: 128; MIC [29]: > 100 µg/mL
FC(F)(F)c1cccc(NC(S)=NCc2ccccc2)c1 | > 35 µM | > 45 µM | > 45 µM | > 45 µM | > 35 µM | 15 mm | 13 mm | 16 mm | 19 mm | 16 µg/mL (≈ 51.6 µM) | 16 µg/mL (≈ 51.6 µM) | 32 µg/mL (≈ 103 µM) | 16 µg/mL (≈ 51.6 µM) | 8 µg/mL (≈ 25.8 µM) | 8 µg/mL (≈ 25.8 µM) | 8 µg/mL (≈ 25.8 µM) | 16 µg/mL (≈ 51.6 µM) | 16 µg/mL (≈ 51.6 µM) | 16 µg/mL (≈ 51.6 µM) | 16 µg/mL (≈ 51.6 µM) | CC50 [1]: 45 µM; MIC [18]: 16 µg/mL (≈ 51.6 µM); MIC [19]: 8 µg/mL (≈ 25.8 µM); MIC [20]: 16 µg/mL (≈ 51.6 µM); Ratio (Staphylococcus aureus [21]): 128; Ratio (Staphylococcus aureus [22]): 128; Ratio (Staphylococcus aureus [23]): 128; Ratio (Staphylococcus aureus [24]): 128; Ratio [25]: 128; Ratio [26]: 128; Ratio [27]: 128; Ratio [28]: 128; MIC [29]: 25 µg/mL (≈ 80.6 µM)
FC(F)(F)c1cccc(NC(S)=Nc2ccc(Cl)c(Cl)c2)c1 | > 16 µM | > 9 µM | > 9.5 µM | > 9.5 µM | > 16 µM | 14 mm | 13 mm | 11 mm | 15 mm | 0.5 µg/mL (≈ 1.37 µM) | 0.5 µg/mL (≈ 1.37 µM) | 2 µg/mL (≈ 5.48 µM) | 1 µg/mL (≈ 2.74 µM) | 2 µg/mL (≈ 5.48 µM) | 2 µg/mL (≈ 5.48 µM) | 2 µg/mL (≈ 5.48 µM) | 2 µg/mL (≈ 5.48 µM) | 2 µg/mL (≈ 5.48 µM) | 1 µg/mL (≈ 2.74 µM) | 1 µg/mL (≈ 2.74 µM) | MIC [18]: 2 µg/mL (≈ 5.48 µM); MIC [19]: 1 µg/mL (≈ 2.74 µM); MIC [20]: 1 µg/mL (≈ 2.74 µM); Ratio (Staphylococcus aureus [21]): 128; Ratio (Staphylococcus aureus [22]): 128; Ratio (Staphylococcus aureus [23]): 128; Ratio (Staphylococcus aureus [24]): 128; Ratio [25]: 128; Ratio [26]: 128; Ratio [27]: 128; Ratio [28]: 128; MIC [29]: 100 µg/mL (≈ 274 µM)
